Source: ChEMBL document CHEMBL3797089, “Morusin Induces TRAIL Sensitization by Regulating EGFR and DR5 in Human Glioblastoma Cells” (J Nat Prod, 2016)
Activity calls are given as the source filed them. The rule behind the calls is not given here.

Experiments:
U-87 MG [1] = assay: Effect on cIAP1 expression in human U87MG cells at 25uM after 3 to 18 hrs by Western blot analysis; assay type: functional, cell-based; settings: U-87MG ATCC
In short: (§1)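 Time course: U87MG and U373MG cells held at 25 μM morusin for the times indicated. Extracts immunoblotted (cIAP1 or DR5), with β-actin as loading control.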

[2] = Cytotoxicity against human U251MG cells assessed as reduction in cell viability after 24 hrs by MTT assay; assay type: functional, cell-based; settings: U-251, 24 h
In short: (§2)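 Seeded 3–5 × 10^3 cells/well, treated the next day with a range of morusin (DMSO stock) for 24 h, 37 °C, 5% CO2. Then fresh medium with 1 mg/mL MTT for 2 h at 37 °C, lysis buffer overnight at 37 °C, OD 570 nm. Mean ± SD from at least three independent experiments in triplicate.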

U373 MG [3] = assay: Effect on DcR1 expression in human U373MG cells upto 25 uM after 24 hrs by Western blot analysis; assay type: functional, cell-based; settings: U-373MG ATCC
In short: (§3)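 Cells exposed to a range of morusin concentrations for 24 h. Cell extracts immunoblotted for DR4, DR5, DcR1 and DcR2, with β-actin as internal control and HRP-conjugated secondary antibodies (1:5000).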

T98G [4] = assay: Reduction of PDGFR expression in human T98G cells at 25 uM after 24 hrs by Western blot analysis; assay type: functional, cell-based
In short: (§4)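 LN18, U87MG, T98G, U251MG and U373MG glioblastoma cells were exposed to morusin for 24 h. Cells were maintained in DMEM, MEM or RPMI with 10% FBS at 37 °C and 5% CO2. Whole-cell lysates were Western blotted for receptor proteins, with β-actin as internal control.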

[5] = Reduction of XIAP expression in human U373MG cells at 25 uM by Western blot analysis; assay type: functional, cell-based; settings: U-373MG ATCC, TDE = time-dependent effect
In short: (§5)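 Time course: U87MG and U373MG cells were exposed to 25 μM morusin for the indicated times. Whole-cell extracts were Western blotted, with β-actin as internal control.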

U-87 MG [6] = assay: Induction of apoptosis in human U87MG cells assessed as increase in cleaved caspase 3 levels at 2.5 uM after 24 hrs by Western blot analysis in presence of TRAIL; assay type: functional, cell-based; settings: U-87MG ATCC
In short: (§6)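 U87MG and T98G given TRAIL 25 ng/mL plus morusin 2.5 μM together for 24 h; single-agent arms used TRAIL 50 ng/mL or morusin 5 μM. Lysates immunoblotted for cleaved caspase 3, 8, 9 and cleaved PARP, with β-actin as internal control.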

T98G [7] = assay: Cytotoxicity against human T98G cells assessed as reduction in cell viability after 24 hrs by MTT assay; assay type: functional, cell-based; in short: as §2
[8] = Reduction of XIAP expression in human U87MG cells at 25 uM by Western blot analysis; assay type: functional, cell-based; settings: U-87MG ATCC, TDE = time-dependent effect; in short: as §5
[9] = Reduction of XIAP expression in human U87MG cells after 24 hrs by Western blot analysis; assay type: functional, cell-based; settings: U-87MG ATCC
In short: (§7)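 U87MG (MEM) and U373MG (RPMI) cells were given graded morusin concentrations for 24 h. Whole-cell extracts were immunoblotted for anti-apoptotic proteins, with β-actin as loading control.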

U373 MG [10] = assay: Induction of DR4 expression in human U373MG cells at 25 uM after 24 hrs by FITC-conjugated flow cytometric analysis; assay type: functional, cell-based; settings: U-373MG ATCC
In short: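 Cells given 25 μM morusin for 24 h, then stained on ice for 30 min with 0.5 μg/mL FITC-conjugated anti-DR4, anti-DR5 or isotype IgG in FACS buffer. Surface expression read by flow cytometry.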

U-87 MG [11] = assay: Induction of DR5 expression in human U87MG cells at 25 uM by Western blot analysis; assay type: functional, cell-based; settings: U-87MG ATCC, TDE = time-dependent effect; in short: as §1
LN-18 = assay: Effect on DcR1 expression in human LN18 cells upto 25 uM after 24 hrs by Western blot analysis; assay type: functional, cell-based; in short: as §3
T98G [12] = assay: Reduction of EGFR expression in human T98G cells at 25 uM after 24 hrs by Western blot analysis; assay type: functional, cell-based; in short: as §4
T98G [13] = assay: Induction of apoptosis in human T98G cells assessed as apoptic cells at 20 uM after 24 hrs by V-FITC/propidium iodide staining based flow cytometric analysis in presence of TRAIL; assay type: functional, cell-based
In short: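 (2–3) × 10^5 cells/well given TRAIL 50 ng/mL with morusin 20 μM for 24 h. Annexin V-FITC/PI double staining, flow cytometry; annexin V-positive cells counted as apoptotic. Mean ± SD, t-test against mock.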

T98G [14] = assay: Induction of apoptosis in human T98G cells assessed as increase in cleaved caspase 9 levels at 2.5 uM after 24 hrs by Western blot analysis in presence of TRAIL; assay type: functional, cell-based; in short: as §6
U-251 = assay: Induction of DR5 expression in human U251MG cells after 24 hrs by Western blot analysis; assay type: functional, cell-based; in short: as §3
[15] = Cytotoxicity against human U373MG cells assessed as reduction in cell viability measured up to 20 uM after 24 hrs by MTT assay in presence of TRAIL; assay type: functional, U-373MG ATCC
In short: (§8)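 MTT viability. 3–5 × 10^3 cells/well, treated the next day with TRAIL 100 ng/mL plus increasing morusin concentrations for 24 h. 1 mg/mL MTT for 2 h at 37 °C, lysis overnight, OD 570 nm. Living-cell fractions were used for combination index analysis. Mean ± SD, at least three independent experiments.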

[16] = molecular target: Signal transducer and activator of transcription 3 (Homo sapiens) (UniProt P40763); assay: Inhibition of STAT3 phosphorylation in human U87MG cells measured up to 25 uM after 24 hrs by Western blot analysis; assay type: cell-based; settings: U-87MG ATCC
In short: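 Cells grown in MEM (U87MG) or RPMI (U373MG) with 10% FBS, 5% CO2, 37 °C. Treated for 24 h with the indicated concentrations of morusin (DMSO stock). Whole-cell lysates immunoblotted for phosphorylated and total proteins, with β-actin as internal control.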

[17] = Reduction of survivin expression in human U87MG cells after 24 hrs by Western blot analysis; assay type: functional, cell-based; settings: U-87MG ATCC; in short: as §7
[18] = Reduction of survivin expression in human U373MG cells at 25 uM by Western blot analysis; assay type: functional, cell-based; settings: U-373MG ATCC, TDE = time-dependent effect; in short: as §5
[19] = Cytotoxicity against human U87MG cells assessed as reduction in cell viability after 24 hrs by MTT assay; assay type: functional, cell-based, U-87MG ATCC; settings: U-87 MG; in short: as §2
[20] = Cytotoxicity against human U87MG cells assessed as reduction in cell viability measured up to 20 uM after 24 hrs by MTT assay in presence of TRAIL; assay type: functional, U-87MG ATCC; in short: as §8
[21] = Reduction of PDGFR expression in human U251MG cells at 25 uM after 24 hrs by Western blot analysis; assay type: functional, cell-based; settings: U-251; in short: as §4
U-87 MG [22] = assay: Effect on DR4 expression in human U87MG cells upto 25 uM after 24 hrs by Western blot analysis; assay type: functional, cell-based; settings: U-87MG ATCC; in short: as §3
U373 MG [23] = assay: Induction of DR5 expression in human U373MG cells after 24 hrs by Western blot analysis; assay type: functional, cell-based; settings: U-373MG ATCC; in short: as §3
U373 MG [24] = assay: Effect on DR4 expression in human U373MG cells upto 25 uM after 24 hrs by Western blot analysis; assay type: functional, cell-based; settings: U-373MG ATCC; in short: as §3
U-87 MG [25] = assay: Effect on cIAP1 expression in human U87MG cells at 12 to 25 uM after 24 hrs by Western blot analysis; assay type: functional, cell-based; settings: U-87MG ATCC
In short: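 U87MG and U373MG exposed to a range of morusin concentrations for 24 h. Whole-cell extracts immunoblotted for cIAP1, with β-actin as internal control.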

[26] = Reduction of EGFR expression in human U87MG cells at 25 uM after 24 hrs by Western blot analysis; assay type: functional, cell-based; settings: U-87MG ATCC; in short: as §4

Sequence of Signal transducer and activator of transcription 3 (Homo sapiens) (P40763 whole entry): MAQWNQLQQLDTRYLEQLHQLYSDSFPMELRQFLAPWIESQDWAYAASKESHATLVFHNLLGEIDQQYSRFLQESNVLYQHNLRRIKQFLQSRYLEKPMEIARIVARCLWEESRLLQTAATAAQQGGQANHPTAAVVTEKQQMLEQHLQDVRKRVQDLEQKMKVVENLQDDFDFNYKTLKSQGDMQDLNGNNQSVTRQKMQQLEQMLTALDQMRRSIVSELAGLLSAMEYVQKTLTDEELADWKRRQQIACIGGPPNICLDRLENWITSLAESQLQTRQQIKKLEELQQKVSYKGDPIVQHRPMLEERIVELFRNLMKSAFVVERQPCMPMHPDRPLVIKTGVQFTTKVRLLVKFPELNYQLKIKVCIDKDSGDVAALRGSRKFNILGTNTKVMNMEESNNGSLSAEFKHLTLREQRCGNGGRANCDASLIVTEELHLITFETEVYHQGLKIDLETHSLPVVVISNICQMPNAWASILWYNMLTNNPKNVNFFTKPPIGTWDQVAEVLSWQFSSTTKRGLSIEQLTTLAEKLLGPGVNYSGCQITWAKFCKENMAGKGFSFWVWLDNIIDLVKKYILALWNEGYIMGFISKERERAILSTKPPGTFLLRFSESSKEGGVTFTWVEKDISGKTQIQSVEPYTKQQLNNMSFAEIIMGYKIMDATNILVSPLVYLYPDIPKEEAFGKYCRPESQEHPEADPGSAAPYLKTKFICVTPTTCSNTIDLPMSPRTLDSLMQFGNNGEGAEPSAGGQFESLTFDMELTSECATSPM

Structure (SMILES): CC(C)=CCc1c(-c2ccc(O)cc2O)oc2c3c(cc(O)c2c1=O)OC(C)(C)C=C3 [MORUSIN]
- Activity (U-87 MG [1]): inactive
- IC50 [2]: 24 µM
- Activity (U373 MG [3]): inactive
- Activity (T98G [4]): Active
- inhibition [5]: tde
- Activity (U-87 MG [6]): Active
- IC50 (T98G [7]): 24 µM
- inhibition [8]: tde
- inhibition [9]: Dose-dependent effect
- Activity (U373 MG [10]): inactive
- Activity (U-87 MG [11]): tde
- Activity (LN-18): inactive
- Activity (T98G [12]): Active
- Activity (T98G [13]): Active
- Activity (T98G [14]): Active
- Activity (U-251): Dose-dependent effect
- CI [15]: <0.8
- inhibition [16]: Active
- inhibition [17]: Dose-dependent effect
- inhibition [18]: tde
- IC50 [19]: 24 µM
- CI [20]: <0.8
- Activity [21]: Active
- Activity (U-87 MG [22]): inactive
- Activity (U373 MG [23]): Dose-dependent effect
- Activity (U373 MG [24]): inactive
- Activity (U-87 MG [25]): inactive
- Activity [26]: Active
